Measurements reported in ChEMBL document CHEMBL4610117 (J Med Chem, 2020).

Tests used:
[1] = Clearance in Wistar rat at 0.3 to 0.5 mg/kg, iv administered as bolus dose by LC-MS/MS analysis; format: ADME, organism-based; details: in vivo
[2] = Volume of distribution at steady state in Wistar rat at 0.3 to 0.5 mg/kg, iv administered as bolus dose by LC-MS/MS analysis; format: ADME, organism-based; details: in vivo, read-out: Vdss
[3] = target: T1, Cyclin-G-associated kinase (Homo sapiens, UniProt O14976); assay: Binding affinity to wild-type human partial length GAK (G13 to Y338 residues) expressed in bacterial expression system by Kinomescan method
T1 sequence (O14976 whole entry): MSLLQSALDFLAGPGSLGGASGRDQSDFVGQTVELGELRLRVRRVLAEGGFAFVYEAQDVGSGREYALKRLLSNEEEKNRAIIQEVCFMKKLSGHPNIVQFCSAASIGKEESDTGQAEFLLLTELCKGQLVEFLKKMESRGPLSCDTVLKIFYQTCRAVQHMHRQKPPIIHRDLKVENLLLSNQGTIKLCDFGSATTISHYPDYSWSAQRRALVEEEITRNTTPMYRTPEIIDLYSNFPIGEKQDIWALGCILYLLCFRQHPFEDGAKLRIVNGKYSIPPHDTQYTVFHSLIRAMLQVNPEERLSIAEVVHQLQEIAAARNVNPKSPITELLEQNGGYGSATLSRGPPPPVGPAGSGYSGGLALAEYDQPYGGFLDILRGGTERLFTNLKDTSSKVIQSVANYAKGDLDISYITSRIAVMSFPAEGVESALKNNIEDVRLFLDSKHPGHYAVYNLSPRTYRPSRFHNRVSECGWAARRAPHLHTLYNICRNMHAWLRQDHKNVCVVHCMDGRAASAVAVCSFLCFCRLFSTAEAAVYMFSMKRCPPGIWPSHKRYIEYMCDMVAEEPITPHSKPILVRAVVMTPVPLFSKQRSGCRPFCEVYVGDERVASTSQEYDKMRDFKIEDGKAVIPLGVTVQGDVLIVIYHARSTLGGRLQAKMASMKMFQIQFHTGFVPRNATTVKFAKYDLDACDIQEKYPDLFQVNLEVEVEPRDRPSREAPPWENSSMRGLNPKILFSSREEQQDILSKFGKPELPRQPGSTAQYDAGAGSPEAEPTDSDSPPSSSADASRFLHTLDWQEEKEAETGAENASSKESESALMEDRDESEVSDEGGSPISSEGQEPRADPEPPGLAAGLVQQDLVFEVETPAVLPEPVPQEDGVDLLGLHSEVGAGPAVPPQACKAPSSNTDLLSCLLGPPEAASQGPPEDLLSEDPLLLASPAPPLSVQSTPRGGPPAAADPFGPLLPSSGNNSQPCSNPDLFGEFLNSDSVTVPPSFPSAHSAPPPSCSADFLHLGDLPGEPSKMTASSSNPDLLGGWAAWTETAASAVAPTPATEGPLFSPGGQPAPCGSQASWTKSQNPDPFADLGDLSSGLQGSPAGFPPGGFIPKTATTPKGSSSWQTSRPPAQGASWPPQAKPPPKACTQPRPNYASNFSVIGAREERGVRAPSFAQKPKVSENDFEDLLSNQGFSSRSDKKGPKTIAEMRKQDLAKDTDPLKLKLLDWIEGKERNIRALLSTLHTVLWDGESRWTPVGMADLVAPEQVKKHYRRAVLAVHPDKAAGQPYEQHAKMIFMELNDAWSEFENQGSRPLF

[4] = Maximum oral bioavailability in dog liver microsomes based well stirred liver model at 1 uM measured after 2 to 60 mins in presence of NADP by LC-MS/MS analysis; format: ADME, Canis lupus familiaris, Microsome; details: read-out: Fmax
[5] = Protein binding in human plasma assessed as unbound fraction at 3 uM measured after 7 hrs by LC-MS/MS analysis; format: ADME, cell-free
[6] = Volume of distribution at steady state in Beagle dog at 0.3 to 0.5 mg/kg, iv administered as bolus dose by LC-MS/MS analysis; format: ADME, organism-based, Canis lupus familiaris; details: in vivo, read-out: Vdss
[7] = Antitumor activity against human CR5038 cells xenografted in NOD/SCID mouse assessed as tumor growth at 20 mg/kg, po qd dosed every 2 days followed by 5 days interval for 2 weeks and subsequent dosing at 10 mg/kg in presence of carboplatin relative to control; format: functional
How it was run: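 CR5038 human CRC PDX in NOD/SCID mice, n = 10/group. Oral dosing q.d. at 20 mg/kg, reduced to 10 mg/kg from day 14, 2 days on/5 days off. Combined with carboplatin 40 mg/kg i.p. once weekly (1 day on/6 days off). T/C ratio reported versus vehicle and the monotherapies; body weight was monitored.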

For `C[C@@H]1COCCN1c1cc(-c2ccnn2C)c2ccnc(-c3ccn[nH]3)c2n1` [ELIMUSERTIB], the clearance [1] was 20 mL/min/kg, the Vd [2] was 1.7 L/kg and the Kd [3] was 0.58 µM. The Fh at 1 µM [4] was 54%, the fraction unbound at 7 h, 3 µM [5] was 0.03 and the Vd [6] was 1 L/kg. It also gave a T/C [7] of 0.34.
